# CIT2 TOR yeast: yeast TOR pathway CIT2-GFP modulation; S. cerevisiae CIT2-GFP strain, flow cytometry, 3 h; 100 means same as DMSO wells; GFP response vs DMSO, % at 10 µM; AID 2029; 320,000 tested, 0.065% active;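 active = GFP response relative to DMSO above a set limit, near the screen mean plus 3 SD, cut at about 150% in these data; inconclusive = Fewer than 70 cells measured for a yeast strain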;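 also: ratio of well median GFP fluorescence to mean of DMSO wells on the plate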
# T cell HTS: T cell immune modulators affecting CD8 T cell-vesicle binding; 330,000 tested, 0.068% active; 2C CD8+ T cell-vesicle binding, flow cytometry; hits give low values; AID 2052; response (vesicle binding), % at 7 µM;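 active = response, share of CD8 T cells binding vesicles, and their 90th percentile fluorescence all below set limits, cut at about 80% in these data, passing the limit was not always enough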;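 also: values below 100% mean blocked vesicle binding to the CD8+ T cells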
#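 Incubation: binding step 1.5 h, 37 °C, antibody labelling 20 min, ice; system: murine 2C transgenic CD8+ T lymphocytes; technique: cytometric PE anti-B7-1 and Alexa647 anti-CD8 signals after 1% paraformaldehyde fixation; also added: QL9-charged Drosophila Ld/ICAM-1/B7-1 vesicles; control set: naked versus QL9-loaded vesicles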
# RPL19A-GFP yeast: alters RPL19A-GFP fluorescence in TOR pathway yeast screen | S. cerevisiae RPL19A-GFP strain, flow cytometry, 3 h; hits give low values | 330,000 tested, 0.3% active | percent response vs DMSO, % at 10 µM;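 active = percent response vs DMSO below 50%; inconclusive = fewer than 70 events counted for the yeast strain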;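 also: median channel GFP fluorescence of the barcoded RPL19A-GFP strain; ratio of sample median GFP to plate DMSO average so 100% = DMSO; lower means less RPL19A-GFP as with rapamycin TOR inhibition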
# AGP1-GFP MLPCN: alters AGP1-GFP fluorescence in TOR pathway yeast screen. S. cerevisiae AGP1-GFP multiplex flow cytometry, 3 h; GFP as percent of DMSO wells. GFP response vs DMSO, % at 10 µM. 320,000 tested, 0.02% active. AID 2066;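 active = GFP response relative to DMSO above a set limit, near screen average plus 3 SD, cut at about 150% in these data; inconclusive = fewer than 70 cells counted for the yeast strain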;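 also: median GFP channel fluorescence of the gated AGP1 strain per well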
# MEP2-GFP yeast: alters MEP2-GFP fluorescence in TOR pathway yeast screen; S. cerevisiae MEP2-GFP strain, flow cytometry GFP, 3 h; 100% = DMSO control level; GFP response vs DMSO, % at 10 µM; 330,000 tested, 0.51% active;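 active = GFP response versus DMSO above a set limit, roughly screen mean plus 3 SD, cut at about 180% in these data; inconclusive = fewer than 70 cells counted for a yeast strain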;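 also: median GFP fluorescence of the barcode-gated MEP2-GFP cells per well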
# LAP4-GFP MLPCN: alters LAP4-GFP fluorescence in TOR pathway yeast screen; 320,000 tested, 0.34% active; GFP response vs DMSO, % at 10 µM; S. cerevisiae LAP4-GFP multiplex, flow cytometry GFP, 3 h; median GFP as percent of DMSO wells;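 active = GFP response vs DMSO above a set limit, about the screen mean plus 3 SD, cut at about 150% in these data; inconclusive = under 70 cell events counted for the yeast strain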
# * marks the source's active call; other numbers are inactive results; i = inactive; ? = inconclusive; . = not tested or not shown; [ ] = dose if it differs, or a comment. In the library only some 0.96% were active in any assay of this set; here they are far more common.
SMILES,CIT2 TOR yeast,T cell HTS,RPL19A-GFP yeast,AGP1-GFP MLPCN,MEP2-GFP yeast,LAP4-GFP MLPCN
CC(NC(=O)C1CCC(CNS(=O)(=O)c2ccccc2)CC1)c1ccccc1 (configuration not stated),122,i,68,124,311*,132
O=C(NC(Cc1ccccc1)C(=O)O)/C(=C/c1ccccc1)NC(=O)c1ccco1 (configuration not stated),?,283,22*[may fluoresce violet],?,220*[may fluoresce violet],66
CCOC(=O)C(=O)c1cn(C2OCC(OC(C)=O)C(OC(C)=O)C2OC(C)=O)c2ccccc12 (configuration not stated),?,181,43*[may fluoresce violet],20,174,92
COc1ccc(/C=C/C(=O)O)cc1S(=O)(=O)N1CCCC1,93,318,96,120,105,104
Cc1cc(NC(=O)c2ccc(F)cc2)no1,109,340,99,98,105,94
O=C(CSc1nnc(-c2ccccc2)o1)c1ccc2c(c1)OCCO2,?,537,.,?,297*[may fluoresce violet],83
CC1CCCN(S(=O)(=O)c2ccc(Cl)s2)C1 (configuration not stated),?,212,54,22,316*[may fluoresce violet],84
COc1ccc(S(=O)(=O)N2CCC(C(=O)NC3CCCCC3C)CC2)cc1 (configuration not stated),93,210,75,16,163,87
COc1ccc(Nc2cnn(-c3nc4ccccc4s3)c(=O)c2Cl)cc1,69,349,92,18,181*,103
COc1ccc(S(=O)(=O)N2CCN(C(=O)c3c(C)nn(-c4ccccc4)c3Cl)CC2)cc1,?,271,19*[may fluoresce violet],?,521*[may fluoresce violet],97
CC(C)c1c(O)nc(SCC(=O)N2CCCCC2)[nH]c1=O,?,225,66,17,241*[may fluoresce violet],81
O=C(NC1(Cc2ccccc2)CCN(Cc2ccc(-c3ccccc3)cc2)C1=O)c1ccccc1 (configuration not stated),83,492,95,90,86,108
N#CCC(=O)N/N=C\c1ccccc1OC/C=C/c1ccccc1,101,304,91,95,91,110
COc1ccc(CCN2CC(C(=O)N(C)CC(=O)Nc3cccc(F)c3)CC2=O)cc1OC (configuration not stated),.,488,93,98,93,78
Cc1c(N2C(=O)/C(=C/c3ccccc3)SC2=S)c(=O)n(-c2ccccc2)n1C,119,0,92,97,76,90
COc1ccc(N=C2S/C(=C\c3ccc(Cl)c([N+](=O)[O-])c3)C(=O)N2CCN(C)C)cc1,108,698,106,101,104,101
O=C(COC(=O)CCNS(=O)(=O)c1ccccc1)NC(=O)Cc1ccccc1,99,140,96,100,94,96
Cc1ccc(-c2n[nH]c(=S)n2-c2ccccc2)cc1,90,81*,96,96,92,97
COc1ccc2cc(-c3cc(C(=O)O)c4ccccc4n3)ccc2c1,.,191,94,105,308*,135
Cc1csc2c(=O)sc(NC(=O)c3cccs3)nc12,?,266,48*[may fluoresce violet],22,596*[may fluoresce violet],88
CCN(CC)S(=O)(=O)c1ccc(N/N=C/c2ccc(OC)c(OC)c2OC)nc1,98,974,99,98,100,88
COc1ccc(NC(=O)COC(=O)c2cc3c(s2)CCC3)cc1,102,482,105,103,123,122
O=C(COC(=O)c1cccc(Br)c1)NCc1ccco1,106,446,99,101,100,96
CCC1C(=O)N(c2nc(C)cc(C)n2)N=C1C (configuration not stated),?,73,15*[may fluoresce violet],?,180*[may fluoresce violet],97
O=C(CCc1ccccc1)NNC(=O)c1ccc(NC(=O)c2ccccc2)cc1,97,281,99,103,100,91
SMILES,CIT2 TOR yeast,T cell HTS,RPL19A-GFP yeast,AGP1-GFP MLPCN,MEP2-GFP yeast,LAP4-GFP MLPCN
COc1ccccc1C1CCN(Cc2c(C)[nH]c3ccccc23)CC1,150,490,110,115,201*,152*
CC12CCC(=O)N1C(C(=O)Nc1ccc(F)c(Cl)c1)CS2 (configuration not stated),97,301,97,97,101,104
CCOc1ccc(OCC)c(NC(=O)c2[nH]c(C)c(C(C)=O)c2C)c1,?,269,41*[may fluoresce violet],?,368*[may fluoresce violet],101
CCOC(=O)C1=C(COC(=O)Cc2ccccc2F)NC(=O)NC1C (configuration not stated),103,397,100,105,103,99
Cc1cc(O)c(C(C)C)cc1NS(=O)(=O)c1ccccc1,?,576,46*[may fluoresce violet],20,182*[may fluoresce violet],103
O=C(COC(=O)Cc1ccc(F)cc1)NC(=O)c1ccccc1,95,396,97,106,101,115
O=C(NC1CC1)c1nc(Cn2cc([N+](=O)[O-])cn2)no1,119,529,105,79,107,90
O=C(NCC(=O)N1CCOCC1)c1ccc(Cl)cc1,97,518,92,109,99,102
O=C(CN1CCCC1)Nc1cc(C(F)(F)F)cc(C(F)(F)F)c1,98,i,90,131,125,151*
CC(C)c1ccc2c(c1)C1(NN=C(c3ccccc3)S1)C(=O)N2 (configuration not stated),115,499,94,96,109,171*
CCCC1=NN2C(=N)/C(=C\c3ccc(OCCOc4ccc(NC(C)=O)cc4)c(OC)c3)C(=O)N=C2S1,100,97,105,95,108,93
O=C(NCc1ccccc1Cl)C(=O)NCC(c1ccco1)N1CCOCC1 (configuration not stated),97,982,96,105,95,106
CCC(C)[C@H](NC(=O)[C@@H]1CSC2c3ccccc3C(=O)N21)C(=O)N1CCCCC1 (some centres not stated),87,162,87,80,92,80
O=C(Cn1c(=O)cnc2ccccc21)Nc1cccc(S(=O)(=O)N2CCCCC2)c1,96,337,100,104,106,108
O=C(CCS(=O)(=O)Cc1ccccc1F)NCCc1ccc(Cl)cc1,150*,150,57,162*,518*,.
O=C(CN1CCCC1)Nc1cc(C(F)(F)F)ccc1Cl,103,358,94,101,98,96
Cc1ccccc1CN(c1ccc(C(N)=O)cc1)S(C)(=O)=O,?,530,17*[may fluoresce violet],?,310*[may fluoresce violet],102
COc1ccc(S(=O)(=O)Nc2ccc(C(F)(F)F)cc2)cc1OC,?,250,62,?,196*[may fluoresce violet],79

# Screening results deposited in PubChem BioAssay by NMMLSC.
